Test results taken from ChEMBL document CHEMBL1221219, “Selective blockade of 2-arachidonoylglycerol hydrolysis produces cannabinoid behavioral effects” (Nat Chem Biol, 2009).
Calls of active or inactive are those of the source. The calls are words filed in the database; no cut-off is given here.

Columns and labels:
Mus musculus [1] = assay: Change in mono-oleoylglycerol levels in intraperitoneally dosed C57B1/6J mouse brain by LC-MS; format: functional, organism-based
Procedure, shortened: (§1)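 Male C57Bl/6J mice given 4, 8, 16 or 40 mg kg^-1 i.p. in 4:1 PEG300:Tween80 at 4 μl g^-1, or vehicle, and killed after 4 h. Whole-brain lipids were quantified by LC-MS.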

Mus musculus [2] = assay: Induction of hypomotility in CB1 receptor deficient C57B1/6J mouse at 16 mg/kg, ip; format: functional, organism-based; set-up: dose 16 mg/kg
Procedure, shortened: (§2)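 Male C57Bl/6J mice, 6-8 weeks, 20-26 g, given 16 mg kg^-1 i.p. in 4:1 v/v PEG300:Tween80 at 4 μl g^-1; vehicle controls received PEG300:Tween80 alone. Cannabinoid effects were scored in the tetrad test.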

Mus musculus [3] = assay: Inhibition of AADACL1 in C57B1/6J mouse brain membrane at 16 mg/kg, ip after 4 hrs by competitive activity-based protein profiling-MudPIT method; format: functional, organism-based; set-up: dose 16 mg/kg
Procedure, shortened: (§3)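 Mice were dosed 16 mg kg^-1 i.p. or vehicle and killed at 4 h. Brain membrane proteomes were labelled with FP-biotin, avidin-enriched, trypsin-digested on bead, analysed by multidimensional LC-MS and identified by SEQUEST.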

Mus musculus [4] = assay: Inhibition of PLA2G7 in C57B1/6J mouse brain membrane at 16 mg/kg, ip after 4 hrs by competitive activity-based protein profiling-MudPIT method; format: functional, organism-based; set-up: dose 16 mg/kg
Procedure, shortened: (§4)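 After i.p. dosing in 4:1 PEG300:Tween80, male C57Bl/6J mice were killed at 4 h. Brain membrane proteomes from treated and vehicle mice were labelled with FP-biotin. Labelled proteins were enriched on avidin, digested on-bead with trypsin and analysed by multidimensional LC-MS. Proteins were identified by SEQUEST, and dosed samples were compared with vehicle.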

[5] = target: T1, Cytosolic phospholipase A2 (Homo sapiens) (UniProt P47712); assay: Inhibition of recombinant cPLA2 4a expressed in HEK293 cells at 20 uM by FP-rhodamine labeling method; format: cell-based
T1 sequence (whole entry): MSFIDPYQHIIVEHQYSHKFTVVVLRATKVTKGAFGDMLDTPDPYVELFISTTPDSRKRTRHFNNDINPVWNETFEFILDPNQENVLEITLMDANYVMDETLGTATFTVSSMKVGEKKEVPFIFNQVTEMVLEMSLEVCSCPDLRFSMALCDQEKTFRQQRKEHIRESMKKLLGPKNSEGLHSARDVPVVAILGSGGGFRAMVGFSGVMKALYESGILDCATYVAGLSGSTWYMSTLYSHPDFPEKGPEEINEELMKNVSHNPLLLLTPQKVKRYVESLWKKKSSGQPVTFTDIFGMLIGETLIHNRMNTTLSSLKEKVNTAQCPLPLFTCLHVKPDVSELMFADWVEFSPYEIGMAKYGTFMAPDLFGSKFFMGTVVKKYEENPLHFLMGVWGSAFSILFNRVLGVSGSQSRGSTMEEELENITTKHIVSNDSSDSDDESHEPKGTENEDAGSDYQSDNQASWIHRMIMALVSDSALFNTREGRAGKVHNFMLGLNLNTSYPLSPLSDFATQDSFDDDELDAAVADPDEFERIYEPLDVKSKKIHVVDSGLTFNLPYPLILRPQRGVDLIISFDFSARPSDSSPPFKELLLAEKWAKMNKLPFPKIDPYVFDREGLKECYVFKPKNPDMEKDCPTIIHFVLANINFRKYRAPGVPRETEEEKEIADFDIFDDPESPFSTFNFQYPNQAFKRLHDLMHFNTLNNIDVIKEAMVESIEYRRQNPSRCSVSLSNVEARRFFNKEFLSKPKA

Mus musculus [6] = assay: Inhibition of FAAH in C57B1/6J mouse brain membrane at 16 mg/kg, ip after 4 hrs by competitive activity-based protein profiling-MudPIT method; format: functional, organism-based; set-up: dose 16 mg/kg; procedure, shortened: as §4
Mus musculus [7] = assay: Inhibition of NTE-like in C57B1/6J mouse brain membrane at 16 mg/kg, ip after 4 hrs by competitive activity-based protein profiling-MudPIT method; format: functional, organism-based; set-up: dose 16 mg/kg; procedure, shortened: as §4
Mus musculus [8] = assay: Inhibition of ACOT1 in C57B1/6J mouse brain membrane at 16 mg/kg, ip after 4 hrs by competitive activity-based protein profiling-MudPIT method; format: functional, organism-based; set-up: dose 16 mg/kg; procedure, shortened: as §3
Mus musculus [9] = assay: Inhibition of 2210412D01 gene in C57B1/6J mouse brain membrane at 16 mg/kg, ip after 4 hrs by competitive activity-based protein profiling-MudPIT method; format: functional, organism-based; set-up: dose 16 mg/kg; procedure, shortened: as §3
Mus musculus [10] = assay: Inhibition of MAGL in C57B1/6J mouse brain membrane at 16 mg/kg, ip after 0.5 hrs by competitive activity-based protein profiling method; format: functional, organism-based; set-up: dose 16 mg/kg
Procedure, shortened: (§5)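 Male C57Bl/6J mice (6-8 weeks, 20-26 g) given inhibitor i.p. in 4:1 v/v PEG300:Tween80 at 4 ul g^-1 (4-40 mg kg^-1); vehicle controls. Brain membrane proteomes (1 mg ml^-1 in PBS) labelled with FP-rhodamine (2 μM) for 30 min at room temperature. Readout by SDS-PAGE and in-gel fluorescence scanning, compared with vehicle.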

Mus musculus [11] = assay: Visceral analgesic activity against C57B1/6J mouse assessed as inhibition of acetic acid-induced writhing response for 20 mins at 16 mg/kg, ip pretreated 2 hr before acetic acid challenge; format: functional, organism-based; set-up: dose 16 mg/kg
Procedure, shortened: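 Male C57Bl/6J mice (6-8 weeks) dosed 16 mg kg^-1 i.p. in 4:1 v/v PEG300:Tween80, with vehicle controls. Assessed in the tetrad test for cannabinoid effects or in the acetic acid-induced abdominal stretching assay.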

Mus musculus [12] = assay: Inhibition of CG167 in C57B1/6J mouse brain membrane at 16 mg/kg, ip after 4 hrs by competitive activity-based protein profiling-MudPIT method; format: functional, organism-based; set-up: dose 16 mg/kg; procedure, shortened: as §3
Mus musculus [13] = assay: Inhibition of FAAH in C57B1/6J mouse brain membrane at 4 mg/kg, ip after 4 hrs by competitive activity-based protein profiling method relative to control; format: functional; conditions: route intraperitoneal; procedure, shortened: as §5
Mus musculus [14] = assay: Inhibition of NTE in C57B1/6J mouse brain membrane at 16 mg/kg, ip after 4 hrs by competitive activity-based protein profiling-MudPIT method; format: functional, organism-based; set-up: dose 16 mg/kg; procedure, shortened: as §4
[15] = target: T1, Cytosolic phospholipase A2 (Homo sapiens); assay: Inhibition of recombinant cPLA2 4a expressed in HEK293 cells at 20 uM by radiolabeled TLC assay; format: cell-based
Mus musculus [16] = assay: Induction of hypomotility in C57B1/6J mouse at 16 mg/kg, ip; format: functional, organism-based; set-up: dose 16 mg/kg; procedure, shortened: as §2
Mus musculus [17] = assay: Decrease in arachidonic acid levels in intraperitoneally dosed C57B1/6J mouse brain after 4 hrs by LC-MS; format: functional, organism-based; procedure, shortened: as §1
Mus musculus [18] = assay: Change in monopalmitoylglycerol levels in intraperitoneally dosed C57B1/6J mouse brain by LC-MS; format: functional, organism-based; procedure, shortened: as §1
Mus musculus [19] = assay: Inhibition of FAAH in C57B1/6J mouse brain membrane at 16 mg/kg, ip after 0.5-24 hrs by competitive activity-based protein profiling method; format: functional; conditions: route intraperitoneal; procedure, shortened: as §5
Mus musculus [20] = assay: Inhibition of PRCP in C57B1/6J mouse brain membrane at 16 mg/kg, ip after 4 hrs by competitive activity-based protein profiling-MudPIT method; format: functional, organism-based; set-up: dose 16 mg/kg; procedure, shortened: as §4
Mus musculus [21] = assay: Inhibition of LYPLA3 in C57B1/6J mouse brain membrane at 16 mg/kg, ip after 4 hrs by competitive activity-based protein profiling-MudPIT method; format: functional, organism-based; set-up: dose 16 mg/kg; procedure, shortened: as §4

How did the Activity (Mus musculus [1]) turn out when O=C(Oc1ccc([N+](=O)[O-])cc1)N1CCC(C(O)(c2ccc3c(c2)OCO3)c2ccc3c(c2)OCO3)CC1 was run?
The Activity was “inactive”.

What about the Activity (Mus musculus [2]) of the same compound?
Its Activity is “inactive”.

And the inhibition (Mus musculus [3])?
The inhibition was “inactive”.

And the inhibition (Mus musculus [4])?
Its inhibition is “inactive”.

What about the inhibition [5] of the same compound?
The inhibition was “inactive”.

And the inhibition (Mus musculus [6])?
Its inhibition is “inactive”.

What about the inhibition (Mus musculus [7]) of the same compound?
Its inhibition is “inactive”.

What about the inhibition (Mus musculus [8]) of the same compound?
Its inhibition is “inactive”.

What about the inhibition (Mus musculus [9]) of the same compound?
Its inhibition is “inactive”.

And the inhibition (Mus musculus [10])?
The inhibition was “Active”.

What about the Activity (Mus musculus [11]) of the same compound?
Its Activity is “Active”.

What about the inhibition (Mus musculus [12]) of the same compound?
The inhibition was “inactive”.

What about the inhibition in vivo at 4 mg/kg (Mus musculus [13]) of the same compound?
Its inhibition in vivo at 4 mg/kg is under 20%.

And the inhibition (Mus musculus [14])?
The inhibition was “inactive”.

What about the inhibition [15] of the same compound?
The inhibition was “inactive”.

What about the Activity (Mus musculus [16]) of the same compound?
Its Activity is “Active”.

What about the Activity (Mus musculus [17]) of the same compound?
The Activity was “Active”.

What about the Activity (Mus musculus [18]) of the same compound?
Its Activity is “inactive”.

What about the inhibition in vivo at 16 mg/kg (Mus musculus [19]) of the same compound?
The inhibition in vivo at 16 mg/kg was 70%.

What about the inhibition (Mus musculus [20]) of the same compound?
Its inhibition is “inactive”.

And the inhibition (Mus musculus [21])?
Its inhibition is “inactive”.
